Screening results from PubChem BioAssay.
Sampled rows, rich in hits. Any-hit rate of the full collection: about 1.6%.
TLR4 MyD88 comp: TLR4-MyD88 interaction inhibition in cells; O00206+Q99836; HeLa CL3-4 TLR4/MyD88 BLA complementation, FRET ratio; inhibition, % at 8.4 µM; 200,000 tested, 0.18% active; AID 861; in the data active = inhibition above about 25%;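 note: 0% = vehicle and 100% = reference inhibitor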
TLR9-MyD88 block: inhibitors of human TLR9-MyD88 binding; Q9NR96+Q99836; AID 504734; CHO BLA complementation TLR9-MyD88, CCF4 FRET ratio; 340,000 tested, 0.21% active; inhibition, % at 4.98 µM;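 active = inhibition above the mean over all tested compounds plus 3 SD, cut at about 21% in these data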;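 note: 0% = DMSO only wells and 100% = clavulanate BLA inhibitor control wells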
Beta2AR agonist: human beta-2 adrenergic receptor agonism by FAP; 340,000 tested, 0.43% active; response, % (no concentration beside the values); Am2.2-beta2AR cells, FAP receptor internalization, flow cytometry; P07550;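 active = response above a set limit, near 3 SD of response in nonfluorescent compounds, cut at about 42% in these data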
Target sequence (P07550 whole entry, looked up): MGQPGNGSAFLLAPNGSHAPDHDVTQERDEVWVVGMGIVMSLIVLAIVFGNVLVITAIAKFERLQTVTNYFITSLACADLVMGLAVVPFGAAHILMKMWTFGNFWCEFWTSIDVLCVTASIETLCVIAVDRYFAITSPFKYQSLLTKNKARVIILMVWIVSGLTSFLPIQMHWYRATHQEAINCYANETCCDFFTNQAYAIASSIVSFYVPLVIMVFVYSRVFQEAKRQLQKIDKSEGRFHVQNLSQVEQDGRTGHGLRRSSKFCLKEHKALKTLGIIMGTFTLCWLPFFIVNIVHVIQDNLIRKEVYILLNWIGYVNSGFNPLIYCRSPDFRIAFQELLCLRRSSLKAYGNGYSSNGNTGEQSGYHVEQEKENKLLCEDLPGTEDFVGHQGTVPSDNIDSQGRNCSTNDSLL
Dynein cargo inh: blocks dynein driven cargo transport along microtubules; 3617.4 mouse cells, GR-EGFP nuclear translocation imaging; test concentration mostly 20 µM; stimulated with dexamethasone, 1 µM; stronger effect = lower value; z-score, hits read low; 220,000 tested, 0.47% active; AID 1381;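 active = plate z-score of nuclear minus cytoplasmic receptor signal below a set negative limit, without overly bright fluorescence or cell loss, cut at about -3.5 in these data, passing the limit was not always enough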;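 note: z-score of nuclear minus cytoplasmic ring GR-EGFP intensity difference per well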
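Buffer or medium: tetracycline-free induction medium containing charcoal-stripped FBS / Reagent: dexamethasone agonist, 1.0 µM final, for 30 min / Technique: automated 10x imaging of fixed Hoechst-stained cells / Times: induction 48 h, compound 1 h, agonist 30 min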
ABHD5-PLIN5 inh: ABHD5-PLIN5 protein interaction inhibition. inhibition, % at 4 µM. 360,000 tested, 0.78% active. Q00G26+Q8WTS1. AID 602281. Split G. princeps luciferase complementation, luminescence, 4 h;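 active = inhibition above the mean inhibition across every tested compound plus 3 SD, cut at about 22% in these data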;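 note: 0% = DMSO only wells and the 100% control is not disclosed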
NOD2-RIPK2 inh: inhibitors of human NOD2-RIPK2 interaction. 360,000 tested, 0.38% active. O43353. AID 624267. CHO BLA complementation NOD2-RIPK2, CCF4 ratio. inhibition, % at 4.98 µM; in the data active = inhibition above about 21%;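 note: 0% = vehicle only and 100% = reference blocker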
NOD2 RIPK2 conf: confirmation of human NOD2-RIPK2 interaction inhibitors; shares compounds with NOD2-RIPK2 inh; CHO cells, NOD2-RIPK2 BLA complementation, CCF4 FRET; inhibition, % at 4.98 µM; 1,200 tested, 70% active; AID 624370;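 active = mean inhibition across replicates above a set limit taken from the earlier primary screen, cut at about 21% in these data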;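 note: 0% = DMSO-only wells and the high end = clavulanate BLA-blocked wells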
BLA counter: hits BLA reporter in NOD2-RIPK2 inhibitor counterscreen. shares compounds with NOD2-RIPK2 inh. CHO BLA reporter, CCF4 FRET ratio. inhibition, % at 4.98 µM. 1,200 tested, 57% active. AID 624371;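 active = mean inhibition above the low-control mean inhibition plus three low-control SD, cut at about 11% in these data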;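 note: 0% = DMSO only wells and 100% = clavulanate high control wells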
The depositor's hits bear a star; nt = not tested or not shown.

SMILES	TLR4 MyD88 comp	TLR9-MyD88 block	Beta2AR agonist	Dynein cargo inh	ABHD5-PLIN5 inh	NOD2-RIPK2 inh	NOD2 RIPK2 conf	BLA counter
Cc1ccc(N(CCC#N)C(=O)COC(=O)c2cc(C)oc2C)cc1	nt	-13.6	1.6	nt	-4.5	-3.7	nt	nt
O=C(NCc1ccccc1)C(c1ccc(C(F)(F)F)cc1)n1c(=O)c(-c2cc3ccccc3[nH]2)nc2ccccc21 (configuration not stated)	nt	nt	nt	nt	-11.9	48.9*	47.4*	68.8*
COc1ccc(CC(=O)Nc2ccc(-c3cn4cccc(C)c4n3)cc2)cc1OC	19.1	-11.4	-2.8	-0.0854	10.1	-5.0	nt	nt
COc1ccc(CCNC(=O)C/C(C)=N/NC(=O)c2ccc([N+](=O)[O-])cc2Cl)cc1OC	nt	-4.5	-5.1	nt	0.7	45.9*	-4.0	-2.2
N#C/C(C(=O)Nc1ccc(Cl)cc1)=C(/S)Nc1ccccc1	nt	7.2	-11.5	nt	-12.4	25.9*	24.1*	1.6
CC(=O)Nc1ccc(-c2ccnc3c2CC(C)(C(=O)Nc2cccc(C(F)(F)F)c2)O3)cc1 (configuration not stated)	nt	nt	nt	nt	-9.3	2.5	nt	nt
COc1ccc(CNC(=O)c2ccc(Cn3nc(C)cc3C)o2)cc1	nt	-5.8	-4.1	nt	6.7	-2.7	nt	nt
COc1ccc(CC(=O)Nc2ccc(-c3cn4ccc(C)cc4n3)cc2)cc1	6.7	8.3	10.8	-0.444	-1.4	22.7*	9.6	-6.5
C[C@H](c1ccccc1)N1C[C@@H](COCc2ccccc2)Oc2cc(N3CCC[C@H]3CO)ccc2S1(=O)=O	nt	nt	nt	nt	2.0	-0.4	nt	nt
O=S1(=O)C[C@H](N2CCC[C@@H]2CO)[C@@H](COCc2ccccc2)N1	nt	nt	nt	nt	0.2	-4.7	nt	nt
CCNC(=O)C1(C)CCCN(C(=O)c2ccnc(Cl)c2)C1 (configuration not stated)	nt	nt	nt	nt	2.3	2.3	nt	nt
COc1ccc(NC(=S)NC23CC4CC(CC(C4)C2)C3)cc1OC	nt	6.3	0.6	nt	-7.5	-5.0	nt	nt
Cc1cccc(C)c1NC(=O)C(c1ccccc1F)n1c(=O)c(-c2cc3ccccc3[nH]2)nc2ccccc21 (configuration not stated)	nt	nt	nt	nt	2.8	49.8*	46.2*	68.0*
Cc1ccc2nc(SCC(=O)Nc3cc(C(F)(F)F)ccc3N3CCOCC3)[nH]c2c1	12.6	4.2	22.1	-0.486	-6.8	33.8*	14.7	-1.1
Nc1cc2c(cc1Cl)-c1ccc([N+](=O)[O-])cc1C2=NO	nt	-0.2	-73.3	nt	-5.7	21.6*	18.4	26.2*
CCCCCNC(=O)C(c1cc2ccccc2o1)n1c(=O)c(-c2cc3ccccc3[nH]2)nc2ccccc21 (configuration not stated)	nt	nt	nt	nt	-5.8	47.6*	42.6*	66.1*
Cc1ccccc1-c1cc2nc(Nc3ccc(F)cc3)n(C)c(=O)c2s1	nt	nt	nt	nt	-12.9	-9.0	nt	nt
CCOC(=O)C1CCN(C(=O)c2ccccc2)C(CC)C1=O (configuration not stated)	nt	-13.0	-11.9	nt	0.6	-14.4	nt	nt
O=C(/C=C/c1cn(CC(O)CN2CCOCC2)c2ccccc12)c1cccs1 (configuration not stated)	nt	nt	nt	0.648	nt	nt	nt	nt
N#CC(C#N)=C1C=CC=CN1/C(=C\c1ccco1)C(=O)c1ccc(Cl)cc1	-9.4	19.5	58.3*	-3.48	87.1*	93.6*	91.1*	17.2*
COc1ccc(-c2nc(CS(=O)CC(=O)NC3CCCc4ccccc43)c(C)o2)cc1OC (configuration not stated)	-10.4	-3.9	6.1	-0.142	1.6	26.6*	-8.1	-6.4
COc1ccc(Cl)cc1Cn1c(C)c(C(=O)NCc2cccc(Cl)c2)sc1=O	nt	nt	nt	nt	-8.3	5.6	nt	nt
